Results taken from ChEMBL document CHEMBL4196172 (J Med Chem, 2018).
Blank lines part the entries; values can stand above or below the molecule they belong to. Activity calls are given as the source filed them. The calls are words filed in the database; no cut-off is given here.

Assays:
[1] = Half life in rat liver microsomes at 0.5 uM; type: ADME, microsome
[2] = Hepatic extraction ratio in rat liver microsomes at 0.5 uM; type: ADME, microsome; conditions: read-out: ERH
[3] = Intrinsic clearance in rat liver microsomes at 0.5 uM; type: ADME, microsome
[4] = molecular target: cGMP-specific 3',5'-cyclic phosphodiesterase (Homo sapiens, UniProt O76074); experiment: Inhibition of human PDE5A1 catalytic domain (535 to 860 residues) expressed in Escherichia coli BL21 using 3H-cGMP as substrate after 15 mins by liquid scintillation counting
[5] = Apparent clearance in rat liver microsomes at 0.5 uM; type: ADME, microsome; conditions: read-out: CLH(app)
[6] = Metabolic stability in rat liver microsomes assessed as stability rate constant at 0.5 uM; type: ADME, microsome
Rattus norvegicus [7] = experiment: Anti-hypertensive activity in MCT-induced pulmonary hypertension Wistar rat model assessed as reduction in wall thickness percentage at 10 mg/kg, po administered for 3 weeks; type: functional, organism-based
Procedure, shortened: (§1)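 PAH was induced in rats by monocrotaline (MCT) injection and confirmed after 3 weeks against an untreated control group. Treated groups received oral dosing and were compared with the MCT model group. Read-outs were mean pulmonary artery pressure, right ventricle hypertrophy index, and small pulmonary artery wall thickness as % of external diameter. Data are mean ± S.E.M., n = 6-9/group.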

Rattus norvegicus [8] = experiment: Anti-hypertensive activity in MCT-induced pulmonary hypertension Wistar rat model assessed as reduction in RVHI at 10 mg/kg, po administered for 3 weeks; type: functional, organism-based; procedure, shortened: as §1
[9] = molecular target: Dual 3',5'-cyclic-AMP and -GMP phosphodiesterase 11A (Homo sapiens, UniProt Q9HCR9); experiment: Inhibition of PDE11A catalytic domain (588 to 911 residues) (unknown origin) expressed in Escherichia coli BL21 using 3H-cAMP as substrate after 15 mins by liquid scintillation counting
Rattus norvegicus [10] = experiment: Anti-hypertensive activity in MCT-induced pulmonary hypertension Wistar rat model assessed as mean pulmonary artery pressure at 1.25 mg/kg, po administered for 3 weeks (reference value: 52.55 mmHg); type: functional; procedure, shortened: as §1
[11] = molecular target: Cone cGMP-specific 3',5'-cyclic phosphodiesterase subunit alpha' (Homo sapiens, UniProt P51160); experiment: Inhibition of PDE6C catalytic domain (1 to 858 residues) (unknown origin) expressed in Escherichia coli BL21 using 3H-cGMP as substrate after 15 mins by liquid scintillation counting
Rattus norvegicus [12] = experiment: Anti-hypertensive activity in MCT-induced pulmonary hypertension Wistar rat model assessed as reduction in RVHI at 1.25 mg/kg, po administered for 3 weeks; type: functional, organism-based; procedure, shortened: as §1
[13] = Protein binding in human plasma at 1 uM after 4 hrs by LC/MS/MS analysis; type: ADME, cell-free; conditions: read-out: PPB (converted)
Cytochrome P450 2C9 = Cytochrome P450 2C9 (Homo sapiens, UniProt P11712); experiment: Inhibition of CYP2C9 in human liver microsomes in presence of NADPH; type: ADME
Cytochrome P450 1A2 = molecular target: T1, Cytochrome P450 1A2 (Homo sapiens, UniProt P05177); experiment: Inhibition of CYP1A2 in human liver microsomes in presence of NADPH; type: ADME
T1 sequence (P05177 whole entry): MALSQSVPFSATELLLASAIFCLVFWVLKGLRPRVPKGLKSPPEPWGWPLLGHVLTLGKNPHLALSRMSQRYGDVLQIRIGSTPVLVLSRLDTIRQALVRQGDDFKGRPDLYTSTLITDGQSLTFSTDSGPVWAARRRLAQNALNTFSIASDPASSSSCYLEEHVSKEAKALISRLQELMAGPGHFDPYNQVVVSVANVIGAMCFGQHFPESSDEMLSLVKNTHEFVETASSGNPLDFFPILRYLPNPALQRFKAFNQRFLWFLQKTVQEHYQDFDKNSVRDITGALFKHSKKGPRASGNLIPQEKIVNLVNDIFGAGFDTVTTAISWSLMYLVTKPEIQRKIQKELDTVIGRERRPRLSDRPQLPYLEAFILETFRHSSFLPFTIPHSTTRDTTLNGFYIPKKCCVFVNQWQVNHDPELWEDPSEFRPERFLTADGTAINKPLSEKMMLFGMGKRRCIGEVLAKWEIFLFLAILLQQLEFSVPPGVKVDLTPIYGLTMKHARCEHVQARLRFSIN

Mus musculus = experiment: Acute toxicity in KM mouse up to 1.5 g/kg, po administered as single dose measured after 14 days; type: organism-based; conditions: in vivo, 1500 mg/kg, 336 h
[14] = molecular target: 3',5'-cyclic-AMP phosphodiesterase 4D (Homo sapiens, UniProt Q08499); experiment: Inhibition of PDE4D2 catalytic domain (86 to 413 residues) (unknown origin) expressed in Escherichia coli BL21 using 3H-cAMP as substrate after 15 mins by liquid scintillation counting
[15] = molecular target: Voltage-gated inwardly rectifying potassium channel KCNH2 (Homo sapiens, UniProt Q12809); experiment: Inhibition of human ERG expressed in CHO cells by automated patch clamp assay; type: cell-based
Cytochrome P450 2B6 = molecular target: T2, Cytochrome P450 2B6 (Homo sapiens, UniProt P20813); experiment: Inhibition of CYP2B6 in human liver microsomes in presence of NADPH; type: ADME
T2 sequence (P20813 whole entry): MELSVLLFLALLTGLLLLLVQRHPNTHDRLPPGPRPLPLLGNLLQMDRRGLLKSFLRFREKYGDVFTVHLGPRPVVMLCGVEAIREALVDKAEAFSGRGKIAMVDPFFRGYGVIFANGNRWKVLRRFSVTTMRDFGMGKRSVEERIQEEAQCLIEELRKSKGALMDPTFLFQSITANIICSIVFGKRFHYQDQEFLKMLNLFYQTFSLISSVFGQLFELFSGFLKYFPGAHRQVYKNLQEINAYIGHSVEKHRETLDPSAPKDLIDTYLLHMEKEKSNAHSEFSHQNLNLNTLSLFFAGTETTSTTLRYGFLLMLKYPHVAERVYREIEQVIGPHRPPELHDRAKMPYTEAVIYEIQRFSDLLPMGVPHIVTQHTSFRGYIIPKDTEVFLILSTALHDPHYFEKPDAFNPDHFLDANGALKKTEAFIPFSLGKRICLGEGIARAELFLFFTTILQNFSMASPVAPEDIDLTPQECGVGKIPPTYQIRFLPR

Cytochrome P450 3A4 = Cytochrome P450 3A4 (Homo sapiens, UniProt P08684); experiment: Inhibition of CYP3A4 in human liver microsomes in presence of NADPH; type: ADME
Rattus norvegicus [16] = experiment: Anti-hypertensive activity in MCT-induced pulmonary hypertension Wistar rat model assessed as reduction in wall thickness percentage at 1.25 mg/kg, po administered for 3 weeks; type: functional, organism-based; procedure, shortened: as §1
[17] = molecular target: cGMP-dependent 3',5'-cyclic phosphodiesterase (Homo sapiens, UniProt O00408); experiment: Inhibition of PDE2A catalytic domain (580 to 919 residues) (unknown origin) expressed in Escherichia coli BL21 using 3H-cGMP as substrate after 15 mins by liquid scintillation counting
[18] = molecular target: cAMP and cAMP-inhibited cGMP 3',5'-cyclic phosphodiesterase 10A (Homo sapiens, UniProt Q9Y233); experiment: Inhibition of PDE10A catalytic domain (449 to 770 residues) (unknown origin) expressed in Escherichia coli BL21 using 3H-cAMP as substrate after 15 mins by liquid scintillation counting
Homo sapiens = organism: Homo sapiens; experiment: Selectivity ratio of IC50 for PDE11A catalytic domain (588 to 911 residues) (unknown origin) to IC50 for human PDE5A1 catalytic domain (535 to 860 residues)
Rattus norvegicus [19] = experiment: Anti-hypertensive activity in MCT-induced pulmonary hypertension Wistar rat model assessed as mean pulmonary artery pressure at 10 mg/kg, po administered for 3 weeks (reference value: 52.55 mmHg); type: functional; procedure, shortened: as §1

cGMP-dependent 3',5'-cyclic phosphodiesterase, sequence (O00408 whole entry, the tested form may be a part): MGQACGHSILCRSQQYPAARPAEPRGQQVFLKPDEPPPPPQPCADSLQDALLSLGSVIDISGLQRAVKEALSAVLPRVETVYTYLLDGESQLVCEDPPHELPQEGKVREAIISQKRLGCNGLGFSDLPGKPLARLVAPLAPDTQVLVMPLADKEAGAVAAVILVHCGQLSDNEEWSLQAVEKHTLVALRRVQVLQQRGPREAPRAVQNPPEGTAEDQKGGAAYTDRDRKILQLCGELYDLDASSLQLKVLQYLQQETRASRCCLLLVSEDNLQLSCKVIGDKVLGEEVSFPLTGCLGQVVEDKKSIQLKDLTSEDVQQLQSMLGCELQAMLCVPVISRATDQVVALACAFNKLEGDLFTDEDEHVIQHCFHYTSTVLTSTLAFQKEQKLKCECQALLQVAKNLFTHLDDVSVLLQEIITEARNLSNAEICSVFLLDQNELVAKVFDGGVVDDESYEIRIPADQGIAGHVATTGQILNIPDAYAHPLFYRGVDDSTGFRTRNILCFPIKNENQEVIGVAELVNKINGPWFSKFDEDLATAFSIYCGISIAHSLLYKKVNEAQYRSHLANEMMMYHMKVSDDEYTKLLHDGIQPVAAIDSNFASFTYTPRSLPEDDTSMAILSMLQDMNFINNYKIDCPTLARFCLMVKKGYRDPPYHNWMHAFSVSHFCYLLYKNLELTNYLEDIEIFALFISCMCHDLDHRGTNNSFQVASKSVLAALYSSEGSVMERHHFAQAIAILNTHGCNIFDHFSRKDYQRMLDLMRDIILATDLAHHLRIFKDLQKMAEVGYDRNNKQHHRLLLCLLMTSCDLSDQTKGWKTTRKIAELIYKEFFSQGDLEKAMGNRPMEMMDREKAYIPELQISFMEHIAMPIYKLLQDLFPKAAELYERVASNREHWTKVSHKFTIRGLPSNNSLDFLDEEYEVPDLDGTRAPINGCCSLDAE
Cone cGMP-specific 3',5'-cyclic phosphodiesterase subunit alpha', sequence (P51160 whole entry, the tested form may be a part): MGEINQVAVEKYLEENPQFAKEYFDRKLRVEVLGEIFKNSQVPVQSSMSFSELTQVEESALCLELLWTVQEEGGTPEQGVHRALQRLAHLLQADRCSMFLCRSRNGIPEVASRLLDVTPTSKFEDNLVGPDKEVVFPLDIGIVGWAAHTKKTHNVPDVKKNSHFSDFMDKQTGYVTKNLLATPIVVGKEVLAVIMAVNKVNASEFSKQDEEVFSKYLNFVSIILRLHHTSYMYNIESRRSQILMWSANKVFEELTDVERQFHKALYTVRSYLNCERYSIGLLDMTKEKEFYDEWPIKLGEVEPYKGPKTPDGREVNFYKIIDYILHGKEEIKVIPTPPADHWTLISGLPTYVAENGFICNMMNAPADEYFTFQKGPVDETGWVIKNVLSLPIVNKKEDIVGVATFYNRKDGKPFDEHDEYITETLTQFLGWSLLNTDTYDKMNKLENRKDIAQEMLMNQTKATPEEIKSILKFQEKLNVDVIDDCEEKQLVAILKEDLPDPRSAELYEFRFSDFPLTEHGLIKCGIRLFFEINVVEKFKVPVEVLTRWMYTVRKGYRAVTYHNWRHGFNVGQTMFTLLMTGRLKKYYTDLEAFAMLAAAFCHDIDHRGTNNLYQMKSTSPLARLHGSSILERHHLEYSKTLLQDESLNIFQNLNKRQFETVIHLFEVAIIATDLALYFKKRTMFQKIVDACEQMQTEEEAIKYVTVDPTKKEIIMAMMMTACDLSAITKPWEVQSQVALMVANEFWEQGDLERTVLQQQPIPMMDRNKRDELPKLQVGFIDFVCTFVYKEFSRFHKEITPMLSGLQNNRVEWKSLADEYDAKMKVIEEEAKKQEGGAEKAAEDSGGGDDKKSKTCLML
3',5'-cyclic-AMP phosphodiesterase 4D, sequence (Q08499 whole entry, the tested form may be a part): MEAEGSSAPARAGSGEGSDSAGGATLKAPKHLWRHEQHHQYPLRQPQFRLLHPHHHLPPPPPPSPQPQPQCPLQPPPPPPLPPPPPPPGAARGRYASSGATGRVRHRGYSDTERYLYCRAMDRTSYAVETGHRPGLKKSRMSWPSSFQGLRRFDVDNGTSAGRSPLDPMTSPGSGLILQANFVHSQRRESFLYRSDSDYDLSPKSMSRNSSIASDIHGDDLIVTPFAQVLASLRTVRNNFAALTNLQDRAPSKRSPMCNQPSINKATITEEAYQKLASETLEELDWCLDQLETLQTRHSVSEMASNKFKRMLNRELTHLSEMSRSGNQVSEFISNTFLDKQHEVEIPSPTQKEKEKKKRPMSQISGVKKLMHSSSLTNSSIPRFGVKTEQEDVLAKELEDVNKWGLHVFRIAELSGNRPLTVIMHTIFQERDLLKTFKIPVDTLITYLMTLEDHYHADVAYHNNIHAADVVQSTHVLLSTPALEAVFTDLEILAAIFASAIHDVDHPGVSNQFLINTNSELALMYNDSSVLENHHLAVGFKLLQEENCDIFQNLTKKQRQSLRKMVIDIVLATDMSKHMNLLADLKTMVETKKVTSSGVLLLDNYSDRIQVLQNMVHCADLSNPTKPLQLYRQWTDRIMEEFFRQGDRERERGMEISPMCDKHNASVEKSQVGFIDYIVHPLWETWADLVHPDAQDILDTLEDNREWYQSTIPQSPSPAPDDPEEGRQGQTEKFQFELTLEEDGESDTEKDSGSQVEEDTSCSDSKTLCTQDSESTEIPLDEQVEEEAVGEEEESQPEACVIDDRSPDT
Voltage-gated inwardly rectifying potassium channel KCNH2, sequence (Q12809 whole entry): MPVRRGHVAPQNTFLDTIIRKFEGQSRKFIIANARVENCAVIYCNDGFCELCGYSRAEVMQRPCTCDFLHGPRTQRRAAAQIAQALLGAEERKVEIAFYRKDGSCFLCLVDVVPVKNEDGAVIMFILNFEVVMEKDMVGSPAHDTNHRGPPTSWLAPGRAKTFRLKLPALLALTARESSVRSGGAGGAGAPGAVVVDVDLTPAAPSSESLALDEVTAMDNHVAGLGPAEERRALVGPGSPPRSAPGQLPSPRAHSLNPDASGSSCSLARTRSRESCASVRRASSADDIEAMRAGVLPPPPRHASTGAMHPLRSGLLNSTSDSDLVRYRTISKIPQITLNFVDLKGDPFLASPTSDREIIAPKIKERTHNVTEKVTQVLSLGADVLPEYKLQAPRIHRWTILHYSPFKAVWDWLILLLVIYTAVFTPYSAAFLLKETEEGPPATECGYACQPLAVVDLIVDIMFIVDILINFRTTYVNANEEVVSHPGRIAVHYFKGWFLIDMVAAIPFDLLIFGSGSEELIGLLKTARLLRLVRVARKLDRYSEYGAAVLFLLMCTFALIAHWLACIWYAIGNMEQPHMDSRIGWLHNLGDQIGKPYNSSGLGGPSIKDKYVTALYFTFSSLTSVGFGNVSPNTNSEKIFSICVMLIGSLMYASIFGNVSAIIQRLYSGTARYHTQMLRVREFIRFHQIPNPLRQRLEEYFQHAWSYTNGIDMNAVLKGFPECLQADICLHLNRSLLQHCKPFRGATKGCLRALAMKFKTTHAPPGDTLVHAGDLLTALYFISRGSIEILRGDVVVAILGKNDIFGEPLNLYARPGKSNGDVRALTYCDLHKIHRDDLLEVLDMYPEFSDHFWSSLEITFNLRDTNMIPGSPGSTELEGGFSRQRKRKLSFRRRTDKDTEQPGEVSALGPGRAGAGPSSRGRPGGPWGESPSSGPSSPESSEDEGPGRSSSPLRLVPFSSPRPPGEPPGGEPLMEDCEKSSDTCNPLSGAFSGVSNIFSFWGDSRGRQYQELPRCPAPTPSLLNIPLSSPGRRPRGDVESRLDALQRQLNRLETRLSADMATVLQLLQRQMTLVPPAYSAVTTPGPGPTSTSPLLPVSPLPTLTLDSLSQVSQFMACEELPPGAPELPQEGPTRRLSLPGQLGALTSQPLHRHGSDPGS
Cytochrome P450 3A4, sequence (P08684 whole entry): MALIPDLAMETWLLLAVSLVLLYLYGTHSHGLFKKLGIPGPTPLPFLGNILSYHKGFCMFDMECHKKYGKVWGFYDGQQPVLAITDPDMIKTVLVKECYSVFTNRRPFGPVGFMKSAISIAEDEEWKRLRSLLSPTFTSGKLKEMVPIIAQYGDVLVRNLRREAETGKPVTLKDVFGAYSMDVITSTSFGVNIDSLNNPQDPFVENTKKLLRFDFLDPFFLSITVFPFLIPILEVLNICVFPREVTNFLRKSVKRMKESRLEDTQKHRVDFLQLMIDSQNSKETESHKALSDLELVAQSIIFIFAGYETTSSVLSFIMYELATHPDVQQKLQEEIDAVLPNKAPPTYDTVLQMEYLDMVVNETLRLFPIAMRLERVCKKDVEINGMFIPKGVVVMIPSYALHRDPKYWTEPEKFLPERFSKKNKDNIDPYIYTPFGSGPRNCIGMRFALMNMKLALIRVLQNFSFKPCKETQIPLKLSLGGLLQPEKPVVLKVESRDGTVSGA
Cytochrome P450 2C9, sequence (P11712 whole entry): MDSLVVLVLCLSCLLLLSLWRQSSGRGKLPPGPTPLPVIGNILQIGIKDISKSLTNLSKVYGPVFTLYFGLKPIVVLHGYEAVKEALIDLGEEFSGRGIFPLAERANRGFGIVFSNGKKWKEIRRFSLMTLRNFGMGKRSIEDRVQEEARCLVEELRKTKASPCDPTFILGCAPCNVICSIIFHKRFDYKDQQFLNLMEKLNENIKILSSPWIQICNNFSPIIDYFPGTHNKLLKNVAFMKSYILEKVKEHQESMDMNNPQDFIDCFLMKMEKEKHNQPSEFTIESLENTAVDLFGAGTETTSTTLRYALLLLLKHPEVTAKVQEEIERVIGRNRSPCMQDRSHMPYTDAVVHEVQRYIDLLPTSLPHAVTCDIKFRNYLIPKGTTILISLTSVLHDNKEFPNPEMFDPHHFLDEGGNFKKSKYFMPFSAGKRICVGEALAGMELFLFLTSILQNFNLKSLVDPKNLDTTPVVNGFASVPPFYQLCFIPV

half-life at 0.5 µM [1]: 9.52 min | hepatic extraction ratio at 0.5 µM [2]: 0.83 | Intrinsic clearance (CLint) [3]: 145.6 µL/min/mg | IC50 [4]: 1.41 nM | CLint scaled at 0.5 µM [5]: 262 mL/min/kg | K [6]: 0.0728
SMILES: O=c1c2c(F)cccc2oc2c(Cc3ccc4c(c3)OCO4)[nH]c(-c3nccs3)c12

SMILES: CCCc1nn(C)c2c(=O)[nH]c(-c3cc(S(=O)(=O)N4CCN(C)CC4)ccc3OCC)nc12 [listing 1 of 2 here]
Activity (Rattus norvegicus [7]): Active | Activity (Rattus norvegicus [8]): Active

IC50 [4]: 4.38 nM
SMILES: COc1cccc2oc3c(Cc4ccc5c(c4)OCO5)[nH]c(-c4nccs4)c3c(=O)c12

IC50 [4]: 2.37 nM
SMILES: O=c1c2c(F)cc(Br)cc2oc2c(Cc3ccc4c(c3)OCO4)[nH]c(-c3nccs3)c12

IC50 [4]: 9.63 nM
SMILES: O=c1c2cc(Cl)ccc2oc2c(Cc3ccc4c(c3)OCO4)[nH]c(-c3nccs3)c12

SMILES: COCCNc1cc(O)c2c(=O)c3c(-c4nccs4)[nH]c(Cc4ccc5c(c4)OCO5)c3oc2c1
half-life at 0.5 µM [1]: 15.1 to 18.3 min | IC50 [9]: 39 nM | Activity (Rattus norvegicus [10]): 19.94 mmHg | Intrinsic clearance (CLint) [3]: 75.6 to 92 µL/min/mg | IC50 [11]: 1.2 nM | Activity (Rattus norvegicus [12]): Active | fraction unbound at 4 h, 1 µM [13]: 0.023 | IC50 (Cytochrome P450 2C9): 135 nM | IC50 (Cytochrome P450 1A2): > 10000 nM | Activity (Mus musculus): Non-Toxic | IC50 [14]: 43 nM | CLint scaled at 0.5 µM [5]: 136 to 165 mL/min/kg | IC50 [15]: > 30000 nM | IC50 (Cytochrome P450 2B6): > 10000 nM | IC50 (Cytochrome P450 3A4): > 10000 nM | K [6]: 0.0378 to 0.046 | Activity (Rattus norvegicus [16]): Active | IC50 [17]: 106 nM | IC50 [18]: 46 nM

IC50 [4]: 3.82 nM
SMILES: O=c1c2cc(Br)ccc2oc2c(Cc3ccc4c(c3)OCO4)[nH]c(-c3nccs3)c12

Ratio IC50 (Homo sapiens): 20
SMILES: CN1CC(=O)N2[C@H](c3ccc4c(c3)OCO4)c3[nH]c4ccccc4c3C[C@@H]2C1=O

IC50 [4]: 2.09 nM
SMILES: O=c1c2cccc(Cl)c2oc2c(Cc3ccc4c(c3)OCO4)[nH]c(-c3nccs3)c12

IC50 [4]: 3.04 nM
SMILES: O=c1c2cc(Cl)cc(Br)c2oc2c(Cc3ccc4c(c3)OCO4)[nH]c(-c3nccs3)c12

SMILES: CCCc1nn(C)c2c(=O)[nH]c(-c3cc(S(=O)(=O)N4CCN(C)CC4)ccc3OCC)nc12.O=C(O)CC(O)(CC(=O)O)C(=O)O [SILDENAFIL CITRATE]
Activity (Rattus norvegicus [19]): 20.86 mmHg

IC50 [4]: 1.63 nM
SMILES: O=c1c2cc(F)cc(F)c2oc2c(Cc3ccc4c(c3)OCO4)[nH]c(-c3nccs3)c12

IC50 [4]: 4.03 nM
SMILES: O=c1c2cc(F)ccc2oc2c(Cc3ccc4c(c3)OCO4)[nH]c(-c3nccs3)c12

half-life at 0.5 µM [1]: 5.37 min | Intrinsic clearance (CLint) [3]: 258.2 µL/min/mg | CLint scaled at 0.5 µM [5]: 463 mL/min/kg | K [6]: 0.1291
SMILES: CCCc1nn(C)c2c(=O)[nH]c(-c3cc(S(=O)(=O)N4CCN(C)CC4)ccc3OCC)nc12 [listing 2 of 2 here]

IC50 [4]: 2.64 nM
SMILES: COc1ccc2c(=O)c3c(-c4nccs4)[nH]c(Cc4ccc5c(c4)OCO5)c3oc2c1

half-life at 0.5 µM [1]: 5.26 min | hepatic extraction ratio at 0.5 µM [2]: 0.9 | Intrinsic clearance (CLint) [3]: 263.4 µL/min/mg | IC50 [4]: 0.39 nM | CLint scaled at 0.5 µM [5]: 472 mL/min/kg | K [6]: 0.1317
SMILES: CN1CCN(CCNc2cc(O)c3c(=O)c4c(-c5nccs5)[nH]c(Cc5ccc6c(c5)OCO6)c4oc3c2)CC1

IC50 [4]: 1.05 nM
SMILES: O=c1c2c(O)cccc2oc2c(Cc3ccc4c(c3)OCO4)[nH]c(-c3nccs3)c12

IC50 [4]: 6.82 nM
SMILES: COc1c(Cl)ccc2oc3c(Cc4ccc5c(c4)OCO5)[nH]c(-c4nccs4)c3c(=O)c12

IC50 [4]: 2.38 nM
SMILES: O=c1c2ccc(F)cc2oc2c(Cc3ccc4c(c3)OCO4)[nH]c(-c3nccs3)c12

IC50 [4]: 2.64 nM
SMILES: O=c1c2ccc(Cl)cc2oc2c(Cc3ccc4c(c3)OCO4)[nH]c(-c3nccs3)c12

IC50 [4]: 0.52 nM
SMILES: CNc1cc(O)c2c(=O)c3c(-c4nccs4)[nH]c(Cc4ccc5c(c4)OCO5)c3oc2c1

IC50 [4]: 0.79 nM
SMILES: O=c1c2c(O)cc(NCCN3CCOCC3)cc2oc2c(Cc3ccc4c(c3)OCO4)[nH]c(-c3nccs3)c12

IC50 [4]: 1.58 nM
SMILES: O=c1c2ccc(Br)cc2oc2c(Cc3ccc4c(c3)OCO4)[nH]c(-c3nccs3)c12
